{"source": "paper PMC5084670", "about": "(Cancer Science, 2016)", "type_in_all_cases": "in vivo, human", "key": {"[1]": {"experiment": "Pharmacokinetics of sonidegib in plasma", "conditions": "for Exposure accumulation as the AUC ratio / AUC accumulation: cycle 1 day 15; for AUC(0-t) / Tmax / Cmax: human, plasma, oral; for Tmax: T max; for Cmax: C max"}, "[2]": {"test_system": "advanced solid tumors", "experiment": "Tumor response by RECIST version 1.0", "in_short": "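Daily oral test compound was given in 28-day cycles to adults with advanced solid tumors who had measurable or evaluable disease. Investigators judged tumor response from CT or MRI scans according to RECIST version 1.0.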"}, "[3]": {"test_system": "GLI1", "experiment": "GLI1 expression in normal skin samples by RT-PCR", "in_short": "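Adult Asian patients with advanced solid tumors took oral test compound once daily in 28-day cycles after a 7-day single-dose run-in. Normal skin was sampled before treatment, at the end of cycle 1, and within 14 days after the last dose. RNA was extracted and analysed by RT-PCR to estimate GLI1 expression as a marker of Hh pathway activation.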"}}, "data": [{"compound": "Cc1c(C(=O)Nc2ccc(N3C[C@@H](C)O[C@@H](C)C3)nc2)cccc1-c1ccc(OC(F)(F)F)cc1", "note": "[Sonidegib]", "values": [{"measurement": "Steady state", "setting": "[1]; both groups", "result": "not achieved within cycle 1"}, {"measurement": "Plasma concentration at 168 h after a single dose", "setting": "[1]; both groups at every dose", "result": "detected"}, {"measurement": "Exposure accumulation as the AUC ratio", "setting": "[1]; group 1, 400 mg", "result": 4.9, "unit": "fold"}, {"measurement": "Accumulation in trough levels", "setting": "[1]; group 1, 400 mg, cycle 2 day 1 vs 24-h post-dose concentration in run-in", "result": 12.4, "unit": "fold"}, {"measurement": "Accumulation in trough levels", "setting": "[1]; group 1, 400 mg, cycle 2 day 22 vs 24-h post-dose concentration in run-in", "result": 19.6, "unit": "fold"}, {"measurement": "Exposure accumulation as the AUC ratio", "setting": "[1]; group 1, 600 mg", "result": 4.6, "unit": "fold"}, {"measurement": "Accumulation in trough levels", "setting": "[1]; group 1, 600 mg, cycle 2 day 1 vs 24-h post-dose concentration in run-in", "result": 14.3, "unit": "fold"}, {"measurement": "Accumulation in trough levels", "setting": "[1]; group 1, 600 mg, cycle 2 day 22 vs 24-h post-dose concentration in run-in", "result": 19.9, "unit": "fold"}, {"measurement": "AUC accumulation", "setting": "[1]; group 2, 400 mg", "result": "approximately 4.3 fold"}, {"measurement": "Trough accumulation", "setting": "[1]; group 2, 400 mg, cycle 2 day 1", "result": 13.9, "unit": "fold"}, {"measurement": "Trough accumulation", "setting": "[1]; group 2, 400 mg, cycle 2 day 22", "result": 16.3, "unit": "fold"}, {"measurement": "AUC accumulation", "setting": "[1]; group 2, 600 mg", "result": "~4.2", "unit": "fold"}, {"measurement": "Trough accumulation", "setting": "[1]; group 2, 600 mg, cycle 2 day 1", "result": 12.3, "unit": "fold"}, {"measurement": "Trough accumulation", "setting": "[1]; group 2, 600 mg, cycle 2 day 22", "result": 13.8, "unit": "fold"}, {"measurement": "AUC accumulation", "setting": "[1]; group 2, 800 mg", "result": "~6.0", "unit": "fold"}, {"measurement": "AUC(0-t)", "setting": "[1]; 400 mg q.d., AUClast, cycle 1, day 15 (last sampling 24 h), group 2, 400 mg q.d., n = 9, geometric mean (% CV)", "result": 12300, "unit": "ng·h/mL"}, {"measurement": "AUC(0-t)", "setting": "[1]; 400 mg, AUC0–24, pharmacokinetic run-in (single dose), group 1, 400 mg, n = 12, geometric mean (% CV)", "result": 2010, "unit": "ng·h/mL"}, {"measurement": "AUC(0-t)", "setting": "[1]; 400 mg, AUC0–24, pharmacokinetic run-in (single dose), group 2, 400 mg, n = 12, geometric mean (% CV)", "result": 2890, "unit": "ng·h/mL"}, {"measurement": "Tmax", "setting": "[1]; 400 mg, cycle 1, day 15, group 1, 400 mg q.d., n = 12, median", "result": 2, "unit": "h"}, {"measurement": "Tmax", "setting": "[1]; 400 mg, pharmacokinetic run-in (single dose), group 1, 400 mg, n = 12, median", "result": 3, "unit": "h"}, {"measurement": "Tmax", "setting": "[1]; 400 mg, pharmacokinetic run-in (single dose), group 2, 400 mg, n = 12, median", "result": 3, "unit": "h"}, {"measurement": "AUC(0-t)", "setting": "[1]; 600 mg, AUC0–24, pharmacokinetic run-in (single dose), group 1, 600 mg, n = 9, geometric mean (% CV)", "result": 3330, "unit": "ng·h/mL"}, {"measurement": "AUC(0-t)", "setting": "[1]; 600 mg, AUC0–24, pharmacokinetic run-in (single dose), group 2, 600 mg, n = 8, geometric mean (% CV)", "result": 3420, "unit": "ng·h/mL"}, {"measurement": "Cmax", "setting": "[1]; 600 mg, cycle 1, day 15, group 1, 600 mg q.d., n = 8, geometric mean (% CV)", "result": 1010, "unit": "ng/mL"}, {"measurement": "Tmax", "setting": "[1]; 600 mg, cycle 1, day 15, group 1, 600 mg q.d., n = 8, median", "result": 2, "unit": "h"}, {"measurement": "Tmax", "setting": "[1]; 600 mg, cycle 1, day 15, group 2, 600 mg q.d., n = 5, median", "result": 4, "unit": "h"}, {"measurement": "Tmax", "setting": "[1]; 600 mg, pharmacokinetic run-in (single dose), group 1, 600 mg, n = 9, median", "result": 2, "unit": "h"}, {"measurement": "Tmax", "setting": "[1]; 600 mg, pharmacokinetic run-in (single dose), group 2, 600 mg, n = 8, median", "result": 3, "unit": "h"}, {"measurement": "AUC(0-t)", "setting": "[1]; 800 mg, AUC0–24, pharmacokinetic run-in (single dose), group 2, 800 mg, n = 4, geometric mean (% CV)", "result": 3650, "unit": "ng·h/mL"}, {"measurement": "Cmax", "setting": "[1]; 800 mg, cycle 1, day 15, group 2, 800 mg q.d., n = 2, geometric mean (% CV)", "result": 1230, "unit": "ng/mL"}, {"measurement": "Tmax", "setting": "[1]; 800 mg, pharmacokinetic run-in (single dose), group 2, 800 mg, n = 4, median", "result": 2, "unit": "h"}, {"measurement": "Tmax", "setting": "[1]; after a single dose in run-in period and repeated dosing in cycle 1 day 15, both groups", "result": "2 to 4", "unit": "h"}, {"measurement": "Stable disease (SD), number of patients", "setting": "[2]; group 1, 400 mg", "result": 4, "unit": "patients"}, {"measurement": "Stable disease (SD), number of patients", "setting": "[2]; group 1, 600 mg", "result": 1, "unit": "patients"}, {"measurement": "Progressive disease, patients", "setting": "[2]; group 1, 15 patients", "result": 71, "unit": "%"}, {"measurement": "Stable disease (SD), patients", "setting": "[2]; group 1, five patients", "result": 24, "unit": "%"}, {"measurement": "Complete response or partial response", "setting": "[2]; group 1 and group 2", "result": "Neither complete response nor partial response was observed"}, {"measurement": "Stable disease (SD), number of patients", "setting": "[2]; group 2, 600 mg", "result": "three"}, {"measurement": "Best overall response SD, patients", "setting": "[2]; group 2, 10 patients", "result": 42, "unit": "%"}, {"measurement": "Progressive disease, patients", "setting": "[2]; group 2, nine patients", "result": 38, "unit": "%"}, {"measurement": "Inhibition in GLI1 (normal skin, end of cycle 1 vs before treatment)", "setting": "[3]; group 1, 400 mg, four patients", "result": "32–88%"}, {"measurement": "Inhibition in GLI1 (normal skin, end of cycle 1 vs before treatment)", "setting": "[3]; group 1, 600 mg, nine patients", "result": "73–96%"}, {"measurement": "Inhibition in GLI1 (normal skin, end of cycle 1 vs before treatment)", "setting": "[3]; group 2, 400 mg, six patients", "result": "6.8–95%"}, {"measurement": "Inhibition in GLI1 (normal skin, end of cycle 1 vs before treatment)", "setting": "[3]; group 2, 600 mg, two patients", "result": "53–83%"}, {"measurement": "GLI1 expression in normal skin samples", "setting": "[3]; paired samples from 22 patients, all except one patient", "result": "decreased GLI1 expression"}]}]}
